According to ChEMBL document CHEMBL4145691, “Metalloporphyrin-Catalyzed Oxidation of Sunitinib and Pazopanib, Two Anticancer Tyrosine Kinase Inhibitors: Evidence for New Potentially Toxic Metabolites” (J Med Chem, 2018):

Experiments:
[1] = Drug level using pazopanib assessed as compound formation in presence of MMPP and Mn(III)TDCPP/Cl by NMR and mass spectrometry; assay type: physicochemical
Summary of the method: (§1)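 Biomimetic oxidation catalysed by Mn(III)-porphyrin with water-soluble oxygen donor (KHSO5 or MMPP), run in biphasic water/organic medium with a quaternary ammonium salt as phase-transfer catalyst. Products identified by NMR and mass spectrometry.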

[2] = Drug level using sunitinib assessed as compound formation in presence of KHSO5 and Mn(III)TDCPP/Cl by NMR and mass spectrometry; assay type: physicochemical; summary of the method: as §1
[3] = Retention time of the compound in presence of KHSO5 and Mn(III)TDCPP/Cl by UHPLC-MS analysis; assay type: physicochemical
Summary of the method: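 Sunitinib oxidation mixture run by UHPLC-MS at 0.4 mL/min and 30 °C. Eluents: 5 mM ammonium formate pH 3.2, and 0.1% formic acid in acetonitrile. Gradient 5→35% B by 3.5 min, held to 5.5 min, then 95% by 6.5 min. ESI+, full scan m/z 200–500 plus MRM.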

[4] = Retention time of the compound in presence of MMPP and Mn(III)TDCPP/Cl by UHPLC-MS analysis; assay type: physicochemical
Summary of the method: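 Pazopanib oxidation mixture run by UHPLC-MS at 0.4 mL/min and 30 °C. Eluents: 5 mM ammonium formate pH 3.2, and 0.1% formic acid in acetonitrile. ESI+, full scan m/z 200–520 plus MRM.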

[5] = Retention time of the compound in human liver microsomes by UHPLC-MS analysis; assay type: ADME, microsome
Summary of the method: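 Human liver microsomes (final 0.5 mg/mL protein) with NADPH regenerating system in 0.1 M phosphate pH 7.4, pre-incubated 5 min at 37 °C. Stopped with acetonitrile, centrifuged, filtered, supernatant analysed by UHPLC-MS (ESI+, full scan/MRM). No-NADPH negative control.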

| SMILES | Product formation [1] | Product formation [2] | Retention_time [4] | Retention_time [5] | other results |
| --- | --- | --- | --- | --- | --- |
| CC(=O)OCc1c2ccc(N(C)c3ccnc(Nc4ccc(C)c(S(N)(=O)=O)c4)n3)cc2nn1C | Active | – | – | – | – |
| Cc1ccc(Nc2nccc(N(C)c3ccc4c(CO)n(C)nc4c3)n2)cc1S(N)(=O)=O | Active | – | 2.56 min | – | – |
| CO/N=C/c1c2ccc(N(C)c3ccnc(Nc4ccc(C)c(S(N)(=O)=O)c4)n3)cc2nn1C | Active | – | – | – | Retention time [4]: 2.96 to 3.11 min |
| Cc1ccc(Nc2ncc(Cl)c(N(C)c3ccc4c(C=O)n(C)nc4c3)n2)cc1S(N)(=O)=O | Active | – | 3.63 min | – | – |
| Cc1ccc(Nc2nccc(N(C)c3ccc4c(C=O)n(C)nc4c3)n2)cc1S(N)(=O)=O | Active | – | 2.82 min | 2.84 min | – |
| Cc1ccc(Nc2ncc(Cl)c(N(C)c3ccc4c(C)n(C)nc4c3)n2)cc1S(N)(=O)=O | Active | – | 3.55 min | 3.54 min | – |
| CCN(CC)CCNC(=O)c1c(/C=N/OC)[nH]c(/C=C2\C(=O)Nc3ccc(F)cc32)c1C | – | – | – | 4.74 min | Retention_time [3]: 4.77 min |
| Cc1ccc(Nc2ncc(Cl)c(N(C)c3ccc4c(CO)n(C)nc4c3)n2)cc1S(N)(=O)=O | Active | – | 3.32 min | – | – |

Further lines, with some results ahead:

| Product formation [1] | Product formation [2] | Retention_time [4] | Retention_time [5] | SMILES | other results |
| --- | --- | --- | --- | --- | --- |
| – | Active | – | – | CC[N+]([O-])(CC)CCNC(=O)c1c(C)[nH]c(/C=C2\C(=O)Nc3ccc(F)cc32)c1C | – |
| – | Active | – | – | CCN(CC)CCNC(=O)c1c(COC)[nH]c(/C=C2\C(=O)Nc3ccc(F)cc32)c1C | Retention time [3]: 4.56 min |
| – | Active | – | 4.36 min | CCN(CC)CCNC(=O)c1c(C=O)[nH]c(/C=C2\C(=O)Nc3ccc(F)cc32)c1C | Retention_time [3]: 4.36 min |
| – | Active | – | 4.36 min | CCN(CC)CCNC(=O)c1c(CO)[nH]c(/C=C2\C(=O)Nc3ccc(F)cc32)c1C | Retention_time [3]: 4.36 min |
